From ChEMBL document CHEMBL3593234, “Lanostane Triterpenes from the Tibetan Medicinal Mushroom Ganoderma leucocontextum and Their Inhibitory Effects on HMG-CoA Reductase and α-Glucosidase” (J Nat Prod, 2015)

Key:
[1] = Inhibition of alpha-glucosidase (unknown origin); parameters: species or system Homo sapiens
Outline: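 Baker's yeast enzyme with phosphate buffer; absorbance read at 405 nm. Compound-free controls and enzyme-free blanks used. % inhibition = [(ODcontrol − ODcontrol blank) − (ODtest − ODtest blank)]/(ODcontrol − ODcontrol blank) × 100.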

[2] = target: Sucrase-isomaltase, intestinal (Rattus norvegicus, UniProt P23739); experiment: Inhibition of sucrase in rat intestinal mucosa pre-incubated for 40 mins using sucrose substrate; format: tissue-based
Outline: (§1)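 Rat intestinal mucosa powder (1.0 g) was suspended in 3 mL 0.9% saline and sonicated at 4 °C (12 × 30 s), then spun at 10000g, 4 °C, 30 min; the supernatant served as enzyme. Compound in DMSO was mixed with substrate (maltose, sucrose or p-nitrophenyl-α-D-glucopyranoside) in 0.1 M phosphate buffer pH 6.9 and preincubated 40 min. Glucose was read by GOD kit at 550 nm, with blank-corrected percent inhibition.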

[3] = Inhibition of Baker's yeast alpha-glucosidase; parameters: species or system Saccharomyces cerevisiae
Outline: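 Baker's yeast α-glucosidase assay read by absorbance at 405 nm. Control wells got phosphate buffer instead of compound, and blanks got buffer instead of enzyme. Percent inhibition was calculated from blank-corrected OD of test versus control wells.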

[4] = target: T1, 3-hydroxy-3-methylglutaryl-coenzyme A reductase (Sus scrofa, UniProt Q1W675); experiment: Inhibition of pig liver microsomes HMG-CoA reductase incubated for 5 mins in using HMG-CoA and NADPH by colorimetric method
T1 sequence (Q1W675 whole entry): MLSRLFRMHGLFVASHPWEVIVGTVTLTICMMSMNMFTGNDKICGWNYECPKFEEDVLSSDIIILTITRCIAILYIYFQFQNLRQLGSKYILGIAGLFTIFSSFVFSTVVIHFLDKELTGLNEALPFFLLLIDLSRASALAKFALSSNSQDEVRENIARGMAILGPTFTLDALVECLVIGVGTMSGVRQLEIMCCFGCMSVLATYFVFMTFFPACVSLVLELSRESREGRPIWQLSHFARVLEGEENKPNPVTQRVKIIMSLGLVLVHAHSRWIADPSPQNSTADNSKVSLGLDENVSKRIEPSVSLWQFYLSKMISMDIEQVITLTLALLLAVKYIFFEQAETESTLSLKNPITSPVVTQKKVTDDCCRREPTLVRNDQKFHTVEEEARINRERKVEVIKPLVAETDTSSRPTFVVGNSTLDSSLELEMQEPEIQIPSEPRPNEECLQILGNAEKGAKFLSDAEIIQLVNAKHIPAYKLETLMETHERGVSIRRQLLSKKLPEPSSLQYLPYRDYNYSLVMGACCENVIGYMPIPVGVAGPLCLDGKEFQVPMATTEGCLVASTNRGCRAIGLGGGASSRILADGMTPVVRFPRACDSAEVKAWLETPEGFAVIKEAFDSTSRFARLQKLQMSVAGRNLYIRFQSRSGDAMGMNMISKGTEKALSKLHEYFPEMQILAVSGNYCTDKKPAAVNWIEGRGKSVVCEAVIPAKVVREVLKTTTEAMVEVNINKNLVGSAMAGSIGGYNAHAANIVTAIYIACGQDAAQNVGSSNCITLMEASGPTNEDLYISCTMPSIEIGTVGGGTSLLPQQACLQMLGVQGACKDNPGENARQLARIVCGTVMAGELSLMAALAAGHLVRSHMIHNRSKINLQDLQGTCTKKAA
Outline: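 Pig liver microsomal HMG-CoA reductase at about 4 U/mL final, with compound at 2.5–80 μM final and 200 μM HMG-CoA. Buffer was 0.1 mol/L potassium phosphate pH 7.0 with EDTA, dithiothreitol and BSA. After 5 min at 37 °C, 100 μM NADPH was added for 15 min at 37 °C. Absorbance was read at 340 nm, with percent inhibition from blank-corrected OD.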

[5] = tested on: K562; experiment: Cytotoxicity against human K562 cells by MTT method; format: functional, cell-based; conditions: Homo sapiens, K562
[6] = Inhibition of alpha-glucosidase in rat intestinal mucosa pre-incubated for 40 mins using p-nitrophenyl-alpha-D-glucopyranoside substrate; format: tissue-based; outline: as §1
[7] = tested on: PC-3; experiment: Cytotoxicity against human PC3 cells by MTT method; format: functional, cell-based; conditions: Homo sapiens, PC-3
[8] = target: T2, 3-hydroxy-3-methylglutaryl-coenzyme A reductase (Homo sapiens, UniProt P04035); experiment: Inhibition of HMG-CoA reductase (unknown origin)
T2 sequence (P04035 whole entry): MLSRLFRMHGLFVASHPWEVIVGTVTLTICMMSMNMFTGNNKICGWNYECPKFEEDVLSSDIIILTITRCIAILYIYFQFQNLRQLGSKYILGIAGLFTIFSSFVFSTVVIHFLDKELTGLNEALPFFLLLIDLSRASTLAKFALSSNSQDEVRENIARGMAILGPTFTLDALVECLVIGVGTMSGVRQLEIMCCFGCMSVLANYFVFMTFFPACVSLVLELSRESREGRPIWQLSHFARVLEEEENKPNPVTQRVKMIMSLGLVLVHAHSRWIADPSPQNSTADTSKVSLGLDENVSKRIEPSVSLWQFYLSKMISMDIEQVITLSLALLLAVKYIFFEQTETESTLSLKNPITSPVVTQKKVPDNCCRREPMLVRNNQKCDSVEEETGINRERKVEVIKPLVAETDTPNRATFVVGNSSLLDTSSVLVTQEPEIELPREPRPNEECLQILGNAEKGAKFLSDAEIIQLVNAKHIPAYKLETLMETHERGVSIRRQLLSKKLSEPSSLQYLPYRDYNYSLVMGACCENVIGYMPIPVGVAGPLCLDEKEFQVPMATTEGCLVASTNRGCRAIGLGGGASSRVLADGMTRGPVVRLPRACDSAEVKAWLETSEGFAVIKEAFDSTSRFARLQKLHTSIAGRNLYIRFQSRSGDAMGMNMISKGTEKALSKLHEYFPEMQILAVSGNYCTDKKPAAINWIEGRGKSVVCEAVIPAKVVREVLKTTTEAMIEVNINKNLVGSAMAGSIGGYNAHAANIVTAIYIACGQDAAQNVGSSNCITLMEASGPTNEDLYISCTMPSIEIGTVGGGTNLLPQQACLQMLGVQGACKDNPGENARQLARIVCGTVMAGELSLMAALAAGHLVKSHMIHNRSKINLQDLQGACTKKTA
Outline: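 Pig liver microsomal enzyme (about 4 U/mL final), colorimetric. Compounds at 2.5–80 μM final with HMG-CoA (200 μM final) in 0.1 mol/L potassium phosphate pH 7.0 (3.5 mmol/L EDTA, 10 mmol/L DTT, 0.1 g/L BSA). Preincubated 5 min at 37 °C, then NADPH (100 μM final) added for 15 min at 37 °C. A340 read; % inhibition against enzyme-free blanks and compound-free controls.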

Sequence of Sucrase-isomaltase, intestinal (P23739 1-1013 limits assumed): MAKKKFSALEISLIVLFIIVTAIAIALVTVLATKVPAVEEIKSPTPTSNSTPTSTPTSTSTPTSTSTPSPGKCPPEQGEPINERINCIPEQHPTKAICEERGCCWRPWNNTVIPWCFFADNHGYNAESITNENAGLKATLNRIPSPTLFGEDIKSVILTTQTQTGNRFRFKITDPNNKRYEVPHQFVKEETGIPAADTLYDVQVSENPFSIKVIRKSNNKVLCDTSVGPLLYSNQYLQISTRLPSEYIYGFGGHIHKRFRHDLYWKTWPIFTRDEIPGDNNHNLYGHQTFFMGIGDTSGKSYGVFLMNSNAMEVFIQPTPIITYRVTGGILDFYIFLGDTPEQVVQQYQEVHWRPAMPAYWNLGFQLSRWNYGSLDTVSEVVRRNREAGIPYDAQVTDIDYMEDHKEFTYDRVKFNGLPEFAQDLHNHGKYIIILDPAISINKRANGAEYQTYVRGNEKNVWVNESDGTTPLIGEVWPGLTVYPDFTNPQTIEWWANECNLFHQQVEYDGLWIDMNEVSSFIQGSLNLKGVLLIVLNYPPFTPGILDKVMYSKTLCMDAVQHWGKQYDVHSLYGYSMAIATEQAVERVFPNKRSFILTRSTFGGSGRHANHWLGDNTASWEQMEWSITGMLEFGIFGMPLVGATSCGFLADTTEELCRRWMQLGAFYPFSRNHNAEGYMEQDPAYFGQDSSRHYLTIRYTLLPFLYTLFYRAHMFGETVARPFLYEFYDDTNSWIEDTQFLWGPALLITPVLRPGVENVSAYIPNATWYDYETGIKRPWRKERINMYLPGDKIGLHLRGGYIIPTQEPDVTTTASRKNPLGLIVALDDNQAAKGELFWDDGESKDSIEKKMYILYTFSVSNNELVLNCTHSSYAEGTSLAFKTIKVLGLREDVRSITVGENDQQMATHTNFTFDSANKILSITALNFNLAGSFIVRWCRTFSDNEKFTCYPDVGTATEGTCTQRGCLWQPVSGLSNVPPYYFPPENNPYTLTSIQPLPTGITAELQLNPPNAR
Sequence of Sucrase-isomaltase, intestinal (P23739 1014-1841 limits assumed): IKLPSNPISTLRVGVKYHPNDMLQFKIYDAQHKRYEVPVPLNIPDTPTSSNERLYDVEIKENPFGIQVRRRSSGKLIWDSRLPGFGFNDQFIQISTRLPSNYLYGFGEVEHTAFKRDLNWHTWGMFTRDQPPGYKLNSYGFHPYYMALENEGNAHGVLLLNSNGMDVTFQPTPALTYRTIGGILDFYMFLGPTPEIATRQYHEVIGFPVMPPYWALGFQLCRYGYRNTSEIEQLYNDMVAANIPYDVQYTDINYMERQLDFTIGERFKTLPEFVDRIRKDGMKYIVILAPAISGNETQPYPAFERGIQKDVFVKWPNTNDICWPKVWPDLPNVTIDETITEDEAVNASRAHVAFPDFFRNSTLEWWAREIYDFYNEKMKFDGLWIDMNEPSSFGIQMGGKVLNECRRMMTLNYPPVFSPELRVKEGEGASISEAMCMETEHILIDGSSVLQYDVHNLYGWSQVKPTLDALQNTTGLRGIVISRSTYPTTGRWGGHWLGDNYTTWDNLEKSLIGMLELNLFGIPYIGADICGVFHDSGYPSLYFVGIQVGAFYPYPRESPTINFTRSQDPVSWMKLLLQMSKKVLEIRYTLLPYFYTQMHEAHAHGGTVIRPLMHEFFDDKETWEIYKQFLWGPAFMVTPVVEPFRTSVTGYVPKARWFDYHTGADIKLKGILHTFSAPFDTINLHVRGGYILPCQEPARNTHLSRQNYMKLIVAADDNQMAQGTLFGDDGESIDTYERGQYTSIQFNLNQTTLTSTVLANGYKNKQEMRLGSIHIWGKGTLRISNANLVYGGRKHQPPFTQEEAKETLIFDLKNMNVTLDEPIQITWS

IC50 [2] [µM]	IC50 [3] [µM]	IC50 [4] [µM]	IC50 [6] [µM]	Compound	IC50 [1] [µM]	IC50 [5] [µM]	IC50 [7] [µM]	IC50 [8] [µM]
				C/C(=C\CC[C@@H](C)[C@H]1CC[C@@]2(C)C3=CC[C@H]4C(C)(C)[C@@H](O)CC[C@]4(C)C3=CC[C@]12C)CO [GANODEROL B]	120			
> 50	> 50	> 100	> 50	CC(C)=CCC/C(C)=C/CC/C(=C\Cc1cc(O)ccc1O)C(=O)O[C@@H](CC[C@@H](C)[C@H]1CC[C@@]2(C)C3=CC[C@H]4C(C)(C)C(=O)CC[C@]4(C)C3=CC[C@]12C)[C@](C)(O)CO		104	> 200	
				C/C(=C\CC[C@@H](C)[C@H]1C[C@H](O)[C@@]2(C)C3=CC[C@H]4C(C)(C)C(=O)CC[C@]4(C)C3=CC[C@]12C)C(=O)O				21.7
				C/C(=C\CC[C@@H](C)[C@H]1CC[C@@]2(C)C3=C(CC[C@]12C)[C@@]1(C)CC[C@H](O)C(C)(C)[C@@H]1CC3=O)C(=O)O				22.3
8.4	13.6	18.9	1.5	CC(C)=CCC/C(C)=C/CC/C(=C/Cc1cc(O)ccc1O)C(=O)OC[C@@](C)(O)[C@@H](O)CC[C@@H](C)[C@H]1CC[C@@]2(C)C3=CC[C@H]4C(C)(C)C(=O)CC[C@]4(C)C3=CC[C@]12C		48.6	58.4	
